Measurements taken from ChEMBL document CHEMBL3046326, “Screening of dialkoxybenzenes and disubstituted cyclopentene derivatives against the cabbage looper, Trichoplusia ni, for the discovery of new feeding and oviposition deterrents” (J Agric Food Chem, 2007).

How the values were obtained:
[1] = test system: Trichoplusia ni; experiment: Toxicity against third-instar larval stage of Trichoplusia ni (cabbage looper) assessed as mortality at 0.25% measured after 24 hr by contact toxicity bioassay; assay type: functional
How it was run: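 Third-instar larvae were sprayed directly with test solution at 0.25% in filter-paper-lined Petri dishes. They were then moved to dishes holding a small piece of artificial diet. Mortality was scored 24 h after spraying. The test applied only to compounds giving >50% feeding deterrence at 50 µg/cm².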

[2] = test system: Trichoplusia ni; experiment: Oviposition deterrent activity against adult female Trichoplusia ni (cabbage looper) moths introduced along with male moths into oviposition cage containing compound pretreated cabbage leaves assessed as eggs laying on the leaf disks at 0.25% after 48 hr by oviposition choice bioassay; assay type: functional
How it was run: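 Choice test with moths from larvae reared on normal diet from neonate to pupation. Pupae were sexed and held separately until emergence. Cabbage leaves were treated with test substance at 0.25% or left as control, and eggs per leaf were counted after 48 h. ODI = [(C − T)/(C + T)] × 100 from egg numbers on control and treated leaves.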

[3] = test system: Trichoplusia ni; experiment: Feeding deterrent activity against freshly molted third-instar larval stage of Trichoplusia ni (cabbage looper) after 3 to 5 hr by leaf disk choice bioassay; assay type: functional, organism-based
How it was run: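 Choice test: freshly molted third instar larvae, starved 4–5 h, offered two leaf disks, one painted on each side with 10 µL test solution and one with carrier solvent only. Twenty-five larvae per treatment. Ended when ~50% of the control disk was eaten (normally 3–5 h). Consumed areas measured. DC50 derived by linear regression of at least four concentrations (3.12–25 µg/cm²).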

[4] = test system: Trichoplusia ni; experiment: Feeding deterrent activity against freshly molted third-instar larval stage of Trichoplusia ni (cabbage looper), Trichoplusia ni at 50 ug/cm'2 after 3 to 5 hr by leaf disk choice bioassay; assay type: functional
How it was run: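 Leaf disk choice with freshly molted third instar larvae starved 4–5 h. One disk was painted on each side with 10 µL solution giving 50 µg/cm², the other with carrier solvent. Twenty-five larvae per treatment, stopped at ~50% control disk consumption (3–5 h). Deterrence = [(C − T)/(C + T)] × 100 from consumed areas; mean ± SE, Tukey's test p < 0.05.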

[5] = test system: Trichoplusia ni; experiment: Toxicity against third-instar larval stage of Trichoplusia ni (cabbage looper) assessed as mortality measured after 24 hr by contact toxicity bioassay; assay type: functional
How it was run: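 Third-instar larvae were hand-sprayed directly with test solutions in filter-paper-lined Petri dishes, then moved to dishes holding a small piece of artificial diet. Mortality was recorded at 24 h.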

[6] = test system: Helicoverpa zea; experiment: Larvicidal activity against Helicoverpa zea (corn earworm) assessed as growth inhibition at 3 mM/kg relative to control by chronic feeding bioassay; assay type: functional; details: read-out: GI

Row | Structure (SMILES) | mortality [1] [%] | Activity [2] [%] | DC50 [3] [microg/cm2] | Activity [4] [%] | LC50 [5] [%] | inhibition of growth at 3000 µM [6] [%]
1 | CCOc1ccc(OCC)cc1 [1,4-DIETHOXYBENZENE] | 100 | 74.7 | 25.9 | 80.8 | 0.03 | –
2 | CCCOc1ccccc1OCC [1-ethoxy-2-propoxybenzene] | 6.7 | 28.7 | 24.1 | 71 | – | –
3 | CCCCCOc1cccc(OCC)c1 [1-ethoxy-3-pentoxybenzene] | 20 | 14.3 | 26.5 | 69.8 | – | –
4 | CCCOc1cccc(OCC)c1 [1-ethoxy-3-propoxybenzene] | 20 | 14.3 | 26.5 | 69.8 | – | –
5 | CCCCCOc1ccc(OCC)cc1 [1-ethoxy-4-pentoxybenzene] | 96.8 | 56.6 | 23.4 | 90.7 | 0.03 | –
6 | CCCCOc1ccccc1OCCC(C)C [1-isopentoxy-2-butoxybenzene] | 10 | 29.4 | 32.5 | 66.9 | – | –
7 | CCOc1ccccc1OCCC(C)C [1-isopentoxy-2-ethoxybenzene] | 10 | 29.4 | 32.5 | 66.9 | – | –
8 | COc1ccccc1OCCC(C)C [1-isopentoxy-2-methoxybenzene] | 10 | 29.4 | 32.5 | 66.9 | – | –
9 | CCCCCOc1ccccc1OCCC(C)C [1-isopentoxy-2-pentoxybenzene] | 10 | 29.4 | 32.5 | 66.9 | – | –
10 | CCOc1cccc(OCCC(C)C)c1 [1-isopentyloxy-3-ethoxybenzene] | 20.8 | 35.7 | 19.8 | 82.6 | – | –
11 | COc1cccc(OCCC(C)C)c1 [1-isopentyloxy-3-methoxybenzene] | 20.8 | 35.7 | 19.8 | 82.6 | – | –
12 | CCCCCOc1cccc(OCCC(C)C)c1 [1-isopentyloxy-3-pentoxybenzene] | 20.8 | 35.7 | 19.8 | 82.6 | – | –
13 | CCOc1ccc(OCCC(C)C)cc1 [1-isopentyloxy-4-ethoxybenzene] | 18.8 | 22.9 | 5.8 | 100 | – | –
14 | COc1ccc(OCCC(C)C)cc1 [1-isopentyloxy-4-methoxybenzene] | 18.8 | 22.9 | 5.8 | 100 | – | –
15 | CCCOc1ccc(OCCC(C)C)cc1 [1-isopentyloxy-4-propoxybenzene] | 18.8 | 22.9 | 5.8 | 100 | – | –
16 | CCOc1cccc(OC)c1 [1-methoxy-3-ethoxybenzene] | 16.7 | 70.2 | 61.5 | 54.8 | – | –
17 | CCCCCOc1cccc(OC)c1 [1-methoxy-3-pentoxybenzene] | 16.7 | 70.2 | 61.5 | 54.8 | – | –
18 | CCCOc1cccc(OC)c1 [1-methoxy-3-propoxybenzene] | 16.7 | 70.2 | 61.5 | 54.8 | – | –
19 | CCOc1ccc(OC)cc1 [1-methoxy-4-ethoxybenzene] | 23.3 | 6 | 34.6 | 80.2 | 0.03 | –
20 | CCCCCOc1ccc(OC)cc1 [1-methoxy-4-pentoxybenzene] | 23.3 | 6 | 34.6 | 80.2 | – | –
21 | CCCOc1ccc(OC)cc1 [1-methoxy-4-propoxybenzene] | 23.3 | 6 | 34.6 | 53.4 | – | –
22 | CCCCOc1ccccc1OCCC [1-propoxy-2-butoxybenzene] | 13.8 | 31.7 | 19.4 | 100 | – | –
23 | CCCCCOc1ccccc1OCCC [1-propoxy-2-pentoxybenzene] | 13.8 | 31.7 | 19.4 | 100 | – | –
24 | CCCCCOc1cccc(OCCC)c1 [1-propoxy-3-pentoxybenzene] | 50 | 2.7 | 21.5 | 98 | – | –
25 | CCCCCOc1ccc(OCCC)cc1 [1-propoxy-4-pentoxybenzene] | 53.1 | 9.6 | 39.7 | 53.4 | – | –
26 | CCCOc1cccc(OCCC(C)C)c1 [3-PROPOXY-1-ISOPENTOXYBENZENE] | 20.8 | 35.7 | 19.8 | 82.6 | – | –
27 | CCCOc1ccc(OCC)cc1 [4-ETHOXY-1-PROPOXYBENZENE] | 96.8 | 56.6 | 23.4 | 53.4 | 0.03 | –
28 | C=C1C(=O)O[C@@H]2[C@H]1CC[C@H](C)[C@]1(O)C=CC(=O)[C@@]21C [PARTHENIN] | – | – | – | – | – | 59
